Measured values taken from article PMC3736091 (Molecular cancer therapeutics, 2013).
Values joined by “and” are separate entries in the source; they are usually repeats but may differ in a detail not shown here. Equal entries are not always repeated. Marks after values point to notes of the source that are not given here. One block for each compound: values may come before it.

What was measured:
[1] = system: SW620 cells; assay: Clonogenic survival assay, SW620; type: cell-based, human; settings: for Enhancement factor: 1 μM KU59403
Procedure, shortened: (§1)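 Clonogenic assay in RPMI 1640 + 10% FBS, 37°C, 5% CO2, <30 passages; HCT116-N7 stably expresses HPV16 E6. Exponentially growing cells had 16 h exposure to cytotoxic (etoposide, doxorubicin or camptothecin; etoposide 1 μM for the bar data) ± test compound 1 μM in 0.5% DMSO, then were seeded for colonies. Survival was normalised to DMSO or inhibitor-alone control. Enhancement factor = survival cytotoxic alone ÷ survival combination, per experiment; 3 independent experiments.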

[2] = system: LoVo cells; assay: Clonogenic survival assay, LoVo; type: cell-based, human; settings: for % Survival Cytotoxic alone / Enhancement factor / % Survival Cytotoxic + KU59403: LoVo; for Enhancement factor: 1 μM KU59403
Procedure, shortened: as §1

[3] = target: ATM activity in SW620 cells (Homo sapiens, UniProt Q13315); assay: Inhibition of cellular ATM activity, SW620; type: cell-based
[4] = Plasma and tumour concentrations in SW620 tumour-bearing nude mice; type: in vivo; settings: for Tumour concentration: SW620 xenograft
Procedure, shortened: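 Female CD-1 nude mice carried SW620 s.c. flank xenografts (1×10^7 cells) of ~650 mm³. Test compound was given at 50 mg/kg i.p. in equimolar phosphoric acid/saline, pH 4. The comparator ATM inhibitor was given at 10 mg/kg i.p. in phosphoric acid, 5% DMSO, 10% encapsin, pH 4. Dosing volume was 10 ml/kg. Plasma and tumour were sampled at 1 and 4 h and analysed by HPLC; the tumour detection limit was 0.5 μM.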

[5] = system: human tumour cell lines; settings: cited from earlier work
[6] = system: PI4K; settings: read-out: Enzyme IC50 PI4K; purified enzyme; data previously reported; cited from earlier work
[7] = target: ATR (Homo sapiens, UniProt Q13535); settings: read-out: Enzyme IC50 ATR; purified enzyme; data previously reported; cited from earlier work
[8] = system: PI3K; settings: read-out: Enzyme IC50 PI3K; purified enzyme; data previously reported; cited from earlier work
[9] = system: SW620 xenografts; assay: Anti-tumour efficacy, SW620 xenografts; type: in vivo, mice
[10] = system: HCT116 cells; assay: Clonogenic survival assay, HCT116; type: cell-based, human; settings: HCT116, etoposide 1 μM + KU59403 1 μM (Figure 1D)
Procedure, shortened: as §1

[11] = Plasma and tissue concentrations in Balb/C mice; type: in vivo; settings: 25 mg/kg i.v., female Balb/C mice, at 4 hr
Procedure, shortened: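 Female Balb/C mice (non-tumour-bearing) received 25 mg/kg i.v. (10 ml/kg) in equimolar phosphoric acid/saline, pH 4. At time points to 4 h, mice were bled by terminal cardiac puncture. Plasma was stored at −20 °C; brain, liver, spleen and lung were snap frozen and homogenised in PBS (1:3 w/v). Samples underwent HPLC against a plasma standard curve (0.05-10 μg/ml); tissue was quantified by method of addition. n = 3 mice per time point.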

[12] = target: T1, ATM (Homo sapiens, UniProt Q13315); assay: Enzyme inhibition, purified ATM; type: biochemical
Procedure, shortened: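 Enzymes were isolated from HeLa cells: ATM plus DNA-PK, PI3K, ATR, PI4K and mTOR. Activity was measured across increasing test compound concentrations. IC50 was calculated from sigmoid plots of inhibitor concentration versus activity. Values are the mean of five independent experiments.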

[13] = system: human tumour cell lines; assay: Concentration needed for in vitro chemo- and radio-sensitisation; type: cell-based
[14] = Body weight; type: in vivo, mice; settings: for Maximum body weight loss: SW620 xenograft studies
[15] = system: MDA-MB-231 cells; assay: Clonogenic survival assay, MDA-MB-231; type: cell-based, human; settings: MDA-MB-231, etoposide 1 μM + KU59403 1 μM (Figure 1D)
Procedure, shortened: as §1

[16] = system: ATM activity in MDA-MB231 cells; assay: Inhibition of IR-induced ATM activity, MDA-MB231; type: cell-based, human; settings: 1 μM
[17] = system: HCT116-N7 cells; assay: Clonogenic survival assay, HCT116-N7; type: cell-based, human; settings: HCT116-N7, etoposide 1 μM + KU59403 1 μM (Figure 1D)
Procedure, shortened: as §1

[18] = system: HCT116-N7 xenografts; assay: Anti-tumour efficacy, HCT116-N7 xenografts; type: in vivo, mice
[19] = target: ATM activity in HCT116 cells (Homo sapiens, UniProt Q13315); assay: Inhibition of IR-induced ATM activity, HCT116; type: cell-based; settings: 1 μM
[20] = target: T1, ATM; settings: read-out: Enzyme IC50 ATM; purified enzyme; data previously reported; cited from earlier work
[21] = KU59403 12.5 mg/kg 2× daily ×5 alone
[22] = KU59403 25 mg/kg daily ×5 alone
[23] = etopophos + KU59403 6 mg/kg 2× daily ×5
[24] = etopophos + KU59403 12.5 mg/kg 1× daily ×5 5 hr post
[25] = etopophos + KU59403 12.5 mg/kg 1× daily ×5 concurrent
[26] = etopophos + KU59403 12.5 mg/kg 2× daily ×5
[27] = etopophos + KU59403 25 mg/kg 2× daily ×5
[28] = irinotecan + KU59403 25 mg/kg daily ×5
[29] = etopophos 11.35 mg/kg i.p. daily ×5 + KU59403 25 mg/kg i.p. twice daily for 5 days
[30] = etopophos (equivalent to 10 mg/kg etoposide) daily ×5 alone

Chain of ATR (Q13535 whole entry): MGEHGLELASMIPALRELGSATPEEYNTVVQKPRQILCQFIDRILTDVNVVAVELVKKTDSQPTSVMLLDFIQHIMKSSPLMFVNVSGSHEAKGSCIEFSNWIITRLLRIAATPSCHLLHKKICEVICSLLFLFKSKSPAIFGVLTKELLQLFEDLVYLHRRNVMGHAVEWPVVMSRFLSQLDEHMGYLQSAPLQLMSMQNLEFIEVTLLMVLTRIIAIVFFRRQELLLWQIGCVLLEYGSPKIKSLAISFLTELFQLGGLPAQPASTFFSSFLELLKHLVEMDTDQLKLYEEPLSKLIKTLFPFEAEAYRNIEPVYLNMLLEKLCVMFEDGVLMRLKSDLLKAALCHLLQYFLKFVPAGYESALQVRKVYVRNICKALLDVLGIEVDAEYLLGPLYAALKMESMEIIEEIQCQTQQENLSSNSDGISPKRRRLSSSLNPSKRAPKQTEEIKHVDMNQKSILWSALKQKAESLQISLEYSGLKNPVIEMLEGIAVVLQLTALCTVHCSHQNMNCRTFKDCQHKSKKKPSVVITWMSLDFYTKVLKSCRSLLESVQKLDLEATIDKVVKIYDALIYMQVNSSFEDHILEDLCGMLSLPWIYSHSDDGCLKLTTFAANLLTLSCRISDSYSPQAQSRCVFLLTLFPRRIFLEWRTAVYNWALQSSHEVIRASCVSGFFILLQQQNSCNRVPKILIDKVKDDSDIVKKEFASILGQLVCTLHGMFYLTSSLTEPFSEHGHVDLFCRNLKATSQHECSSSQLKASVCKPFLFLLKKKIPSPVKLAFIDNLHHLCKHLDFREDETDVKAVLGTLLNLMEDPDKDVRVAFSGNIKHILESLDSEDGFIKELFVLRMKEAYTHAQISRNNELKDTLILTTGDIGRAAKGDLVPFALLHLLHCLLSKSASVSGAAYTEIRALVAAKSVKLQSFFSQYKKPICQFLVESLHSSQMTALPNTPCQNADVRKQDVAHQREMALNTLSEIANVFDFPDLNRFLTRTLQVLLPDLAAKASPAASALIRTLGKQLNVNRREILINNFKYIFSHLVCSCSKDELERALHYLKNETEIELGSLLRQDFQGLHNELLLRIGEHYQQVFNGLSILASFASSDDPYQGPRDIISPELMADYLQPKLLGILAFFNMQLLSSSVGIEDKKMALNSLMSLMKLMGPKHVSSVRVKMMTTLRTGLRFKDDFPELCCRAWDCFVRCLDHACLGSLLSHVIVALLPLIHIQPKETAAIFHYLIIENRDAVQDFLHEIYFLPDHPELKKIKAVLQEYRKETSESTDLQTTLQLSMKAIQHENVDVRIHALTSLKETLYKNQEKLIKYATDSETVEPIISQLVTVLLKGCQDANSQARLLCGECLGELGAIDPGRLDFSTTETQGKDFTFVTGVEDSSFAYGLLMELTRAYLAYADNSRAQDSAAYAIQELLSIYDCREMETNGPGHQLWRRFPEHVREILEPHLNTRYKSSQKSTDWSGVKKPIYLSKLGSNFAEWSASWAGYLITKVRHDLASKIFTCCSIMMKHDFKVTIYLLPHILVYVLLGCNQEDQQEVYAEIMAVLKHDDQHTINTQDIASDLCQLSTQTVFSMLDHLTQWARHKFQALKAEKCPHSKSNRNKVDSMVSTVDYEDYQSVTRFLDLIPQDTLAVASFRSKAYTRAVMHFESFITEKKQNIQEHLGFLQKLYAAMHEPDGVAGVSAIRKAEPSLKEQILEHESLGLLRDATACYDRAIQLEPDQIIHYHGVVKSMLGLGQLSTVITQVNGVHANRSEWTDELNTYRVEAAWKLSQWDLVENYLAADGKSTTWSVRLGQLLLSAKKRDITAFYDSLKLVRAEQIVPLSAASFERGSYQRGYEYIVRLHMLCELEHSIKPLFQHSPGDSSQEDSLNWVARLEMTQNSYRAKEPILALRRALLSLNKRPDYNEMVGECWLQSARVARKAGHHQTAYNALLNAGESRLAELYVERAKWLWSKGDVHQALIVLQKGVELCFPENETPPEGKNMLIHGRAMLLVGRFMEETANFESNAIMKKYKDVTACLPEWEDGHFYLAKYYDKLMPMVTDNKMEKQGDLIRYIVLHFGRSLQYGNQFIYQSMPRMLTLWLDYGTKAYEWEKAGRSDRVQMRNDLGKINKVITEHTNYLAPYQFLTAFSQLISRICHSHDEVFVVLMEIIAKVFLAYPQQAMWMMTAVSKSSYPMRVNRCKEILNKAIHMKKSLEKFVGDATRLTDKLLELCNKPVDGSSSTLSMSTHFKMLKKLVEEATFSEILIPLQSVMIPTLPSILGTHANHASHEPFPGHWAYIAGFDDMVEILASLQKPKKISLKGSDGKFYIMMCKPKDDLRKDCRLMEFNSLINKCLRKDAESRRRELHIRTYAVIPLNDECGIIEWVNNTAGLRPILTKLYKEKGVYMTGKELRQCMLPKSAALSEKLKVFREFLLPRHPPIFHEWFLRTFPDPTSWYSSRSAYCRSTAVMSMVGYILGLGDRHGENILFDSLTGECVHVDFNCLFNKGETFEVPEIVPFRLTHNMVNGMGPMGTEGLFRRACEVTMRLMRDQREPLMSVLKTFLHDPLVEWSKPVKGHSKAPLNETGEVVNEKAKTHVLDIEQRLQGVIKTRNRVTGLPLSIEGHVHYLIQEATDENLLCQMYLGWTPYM
Chain of ATR (Q8WXE1 whole entry partner): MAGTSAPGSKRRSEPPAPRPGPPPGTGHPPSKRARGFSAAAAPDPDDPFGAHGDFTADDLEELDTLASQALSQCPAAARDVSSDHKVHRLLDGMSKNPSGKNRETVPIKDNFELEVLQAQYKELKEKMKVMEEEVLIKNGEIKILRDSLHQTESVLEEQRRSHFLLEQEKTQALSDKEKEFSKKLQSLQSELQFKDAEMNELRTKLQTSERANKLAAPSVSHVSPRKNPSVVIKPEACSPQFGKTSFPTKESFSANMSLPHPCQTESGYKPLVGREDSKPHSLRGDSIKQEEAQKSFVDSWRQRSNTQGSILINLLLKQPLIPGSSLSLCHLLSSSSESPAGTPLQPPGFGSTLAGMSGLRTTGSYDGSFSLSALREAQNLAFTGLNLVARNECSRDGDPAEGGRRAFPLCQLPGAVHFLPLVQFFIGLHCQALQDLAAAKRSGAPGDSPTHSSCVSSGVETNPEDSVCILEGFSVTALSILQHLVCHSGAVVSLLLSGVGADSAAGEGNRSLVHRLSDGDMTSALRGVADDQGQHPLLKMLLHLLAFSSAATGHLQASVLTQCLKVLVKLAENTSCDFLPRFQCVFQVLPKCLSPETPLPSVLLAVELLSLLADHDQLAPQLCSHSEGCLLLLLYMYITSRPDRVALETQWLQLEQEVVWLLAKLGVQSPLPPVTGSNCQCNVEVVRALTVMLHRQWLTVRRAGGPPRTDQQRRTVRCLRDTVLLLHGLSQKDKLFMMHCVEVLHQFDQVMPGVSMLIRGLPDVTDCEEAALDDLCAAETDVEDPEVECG

Structure (SMILES): CC[C@@]1(O)C(=O)OCc2c1cc1n(c2=O)Cc2cc3ccccc3nc2-1 [Camptothecin, camptothecin, reference compound]
% Survival Cytotoxic alone ([1]; SW620, cytotoxic 10 nM, 16 hr): 2.4 ± 0.2% | % Survival Cytotoxic alone ([2]; cytotoxic 10 nM, 16 hr): 33 ± 7.9%

Structure (SMILES): COc1cccc2c1C(=O)c1c(O)c3c(c(O)c1C2=O)C[C@@](O)(C(=O)CO)C[C@@H]3O[C@H]1C[C@H](N)[C@H](O)[C@H](C)O1 [Doxorubicin, doxorubicin, reference compound]
% Survival Cytotoxic alone ([1]; SW620, cytotoxic 10 nM, 16 hr): 50 ± 9% | % Survival Cytotoxic alone ([1]; SW620, cytotoxic 100 nM, 16 hr): 0.02 ± 0.01% | % Survival Cytotoxic alone ([2]; cytotoxic 10 nM, 16 hr): 47 ± 3.1% | % Survival Cytotoxic alone ([2]; cytotoxic 100 nM, 16 hr): 2.1 ± 0.5%

Structure (SMILES): COc1cc([C@@H]2c3cc4c(cc3[C@@H](O[C@@H]3O[C@@H]5CO[C@@H](C)O[C@H]5[C@H](O)[C@H]3O)[C@H]3COC(=O)[C@H]23)OCO4)cc(OC)c1O [Etoposide, etoposide, reference compound]
% Survival Cytotoxic alone ([1]; SW620, cytotoxic 100 nM, 16 hr): 89 ± 8.3% | % Survival Cytotoxic alone ([1]; SW620, cytotoxic 1 μM, 16 hr): 3.8 ± 1.1% | % Survival Cytotoxic alone ([2]; cytotoxic 100 nM, 16 hr): 58 ± 8.3% | % Survival Cytotoxic alone ([2]; cytotoxic 1 μM, 16 hr): 3.9 ± 0.8%

Inhibition of ATM activity ([3]; 10 μM): substantially inhibited ATM activity | Tumour concentration ([4]; 10 mg/kg i.p., below limit of detection): < 0.5 µM | Plasma concentration ([4]; single dose 10 mg/kg i.p., SW620-bearing nude mice): over 1 μM
Structure (SMILES): O=c1cc(-c2cccc3c2Sc2ccccc2S3)oc(N2CCOCC2)c1 [KU55933]
Concentration needed to induce in vitro chemo- and radio-sensitisation [5]: 10 µM | IC50 [6]: > 10 µM | IC50 [7]: > 10 µM | IC50 [8]: 1.7 µM

Structure (SMILES): CN1CCN(CCC(=O)Nc2ccc3c(c2)Sc2cccc(-c4cc(=O)cc(N5CCOCC5)o4)c2S3)CC1 [KU59403]
Inhibition of ATM activity ([3]; 1 μM): > 50% | Delay [9, 21]: 0.5 days | Time to RTV4 [9, 21]: 7 days | Delay [9, 22]: 5.5 days | Time to RTV4 [9, 22]: 12 days | Increase in etopophos-induced tumour growth delay ([9]; KU59403 25 mg/kg twice daily, SW620 xenografts): 3 fold | Delay [9, 23]: 5.5 days | Enhancement (%) [9, 23]: 38% | Time to RTV4 [9, 23]: 12 days | Delay [9, 24]: 3.5 days | Time to RTV4 [9, 24]: 10 days | Delay [9, 25]: 10 days | Enhancement (%) [9, 25]: 150% | Time to RTV4 [9, 25]: 16.5 days | Delay [9, 26]: 8.5 days | Enhancement (%) [9, 26]: 113 ^§ % | Time to RTV4 [9, 26]: 15 days | Delay [9, 27]: 11.5 days | Time to RTV4 [9, 27]: 18 days | Enhancement (%) ([9]; etopophos + KU59403 25 mg/kg 2× daily ×5, 25 mg/kg): 190 ^* % | Delay [9, 28]: 19.5 days | Time to RTV4 [9, 28]: 26 days | Enhancement (%) ([9]; irinotecan + KU59403 25 mg/kg daily ×5, 25 mg/kg): 144% and 144 ^* % | Time plasma concentration maintained ([4]; 50 mg/kg i.p., SW620-bearing nude mice): at least 4 hours | Tumour concentration ([4]; 50 mg/kg i.p., 4 hour time point): 1.9 µM | Plasma concentration ([4]; single dose 50 mg/kg i.p., SW620-bearing nude mice, 1 and 4 hours): 5 µM | Enhancement of etoposide cytotoxicity [10]: 2.3 ± 1.6 fold | Plasma concentration [11]: less than 0.1 μM | Specificity for ATM over other members of the PI3K (PIKK) family tested [12]: at least 1000 fold | % Survival Cytotoxic + KU59403 ([1]; SW620, camptothecin 10 nM + 1 μM KU59403, 16 hr): 0.71 ± 0.35 % | Enhancement factor ([1]; SW620, camptothecin 10 nM): 4 and 4.3 ± 2.8 | % Survival Cytotoxic + KU59403 ([1]; SW620, doxorubicin 10 nM + 1 μM KU59403, 16 hr): 17 ± 0.2 % | Enhancement factor ([1]; SW620, doxorubicin 10 nM): 2.9 ± 0.6 | % Survival Cytotoxic + KU59403 ([1]; SW620, doxorubicin 100 nM + 1 μM KU59403, 16 hr): 0.01 ± .001% | Enhancement factor ([1]; SW620, doxorubicin 100 nM): 1.8 ± 0.7 | % Survival Cytotoxic + KU59403 ([1]; SW620, etoposide 100 nM + 1 μM KU59403, 16 hr): 35 ± 12 % | Enhancement factor ([1]; SW620, etoposide 100 nM): 2.9 ± 1.5 | % Survival Cytotoxic + KU59403 ([1]; SW620, etoposide 1 μM + 1 μM KU59403, 16 hr): 0.41 ± 0.23 % | Enhancement of etoposide cytotoxicity ([1]; SW620, etoposide 1 μM + KU59403 1 μM (Figure 1D)): 11.9 ± 4.7 fold and 12 fold | Enhancement factor ([1]; SW620, etoposide 1 μM): 12 ± 7 | % survival, inhibitor alone ([1]; SW620 cells, KU59403 1 μM alone, 16 hr): 91± 6% | Concentration at which an effective chemo-sensitiser [13]: 1 µM | Nadir % Starting Body weight [14, 21]: 100% | Nadir % Starting Body weight [14, 22]: 99.7% | Maximum body weight loss ([14]; combination of KU59403 and etopophos): 7% | Nadir % Starting Body weight [14, 23]: 96.9% | Nadir % Starting Body weight [14, 24]: 94.3% | Nadir % Starting Body weight [14, 25]: 96.5% | Nadir % Starting Body weight [14, 26]: 94.9% | Nadir % Starting Body weight [14, 27]: 93.3% | Maximum body weight loss ([14]; given as a single agent): < 2% | Nadir % Starting Body weight [14, 28]: 100% | Enhancement of etoposide cytotoxicity [15]: 3.8 ± 1.8 fold | Inhibition of IR-induced ATM activity [16]: approximately 50% | Enhancement of etoposide cytotoxicity [17]: 3.8 ± 2.5 fold | Increase in etopophos-induced tumour growth delay ([18]; KU59403 25 mg/kg twice daily, HCT116-N7 xenografts): 3 fold | Enhancement of etopophos activity [18, 29]: 300% | Etopophos-induced tumour growth delay [18, 29]: 8.5 days | % survival, inhibitor alone ([2]; LoVo cells, KU59403 1 μM alone, 16 hr): 88± 7% | Enhancement factor ([2]; camptothecin 10 nM): 7 and 6.9 ± 3.8 | % Survival Cytotoxic + KU59403 ([2]; doxorubicin 10 nM + 1 μM KU59403, 16 hr): 16 ± 6.9 % | Enhancement factor ([2]; doxorubicin 10 nM): 3.2 ± 1 | % Survival Cytotoxic + KU59403 ([2]; doxorubicin 100 nM + 1 μM KU59403, 16 hr): 0.35 ± 0.04 % | Enhancement factor ([2]; doxorubicin 100 nM): 6.1 ± 2.1 | % Survival Cytotoxic + KU59403 ([2]; etoposide 100 nM + 1 μM KU59403, 16 hr): 18 ± 0.5 % | Enhancement factor ([2]; etoposide 100 nM): 3.3 ± 0.4 | % Survival Cytotoxic + KU59403 ([2]; etoposide 1 μM + 1 μM KU59403, 16 hr): 1.1 ± 0.2 % | Enhancement factor ([2]; etoposide 1 μM): 3.8 ± 1.5 | Inhibition of IR-induced ATM activity [19]: > 50%

Structure (SMILES): C[C@@H]1CN(CC(=O)Nc2ccc3c(c2)Cc2cccc(-c4cc(=O)cc(N5CCOCC5)o4)c2S3)C[C@H](C)O1 [KU-600019]
Concentration needed to induce in vitro chemo- and radio-sensitisation [5]: 3 µM

Structure (SMILES): O=c1cc(N2CCOCC2)oc2c(-c3ccccc3)cccc12 [LY294002]
IC50 [20]: > 100 µM | IC50 [7]: 100 µM

Structure (SMILES): COc1cc([C@@H]2c3cc4c(cc3[C@@H](O[C@@H]3O[C@@H]5CO[C@@H](C)O[C@H]5[C@H](O)[C@H]3O)[C@H]3COC(=O)[C@H]23)OCO4)cc(OC)c1OP(=O)(O)O [etopophos, Etoposide phosphate, reference compound]
Delay [9, 30]: 4 days | Time to RTV4 [9, 30]: 10.5 days | Nadir % Starting Body weight [14, 30]: 98.6% | Maximum body weight loss ([14]; given as a single agent): < 2% | Median time to RTV4 ([18]; etopophos 11.35 mg/kg i.p. daily for 5 days alone): 5.5 days
